From ChEMBL document CHEMBL3297649, “Structure-activity relationships of privileged structures lead to the discovery of novel biased ligands at the dopamine D₂ receptor” (J Med Chem, 2014)
Active and inactive are the calls of the source. The calls are words filed in the database; no cut-off is given here.

What was measured:
[1] = target: T1, D(2) dopamine receptor (Homo sapiens, UniProt P14416); assay: Displacement of [3H]spiperone from human D2L receptor expressed in FlpIn CHO cell membrane after 3 hrs by liquid scintillation counting analysis; type: cell membranes
T1 sequence (P14416 whole entry): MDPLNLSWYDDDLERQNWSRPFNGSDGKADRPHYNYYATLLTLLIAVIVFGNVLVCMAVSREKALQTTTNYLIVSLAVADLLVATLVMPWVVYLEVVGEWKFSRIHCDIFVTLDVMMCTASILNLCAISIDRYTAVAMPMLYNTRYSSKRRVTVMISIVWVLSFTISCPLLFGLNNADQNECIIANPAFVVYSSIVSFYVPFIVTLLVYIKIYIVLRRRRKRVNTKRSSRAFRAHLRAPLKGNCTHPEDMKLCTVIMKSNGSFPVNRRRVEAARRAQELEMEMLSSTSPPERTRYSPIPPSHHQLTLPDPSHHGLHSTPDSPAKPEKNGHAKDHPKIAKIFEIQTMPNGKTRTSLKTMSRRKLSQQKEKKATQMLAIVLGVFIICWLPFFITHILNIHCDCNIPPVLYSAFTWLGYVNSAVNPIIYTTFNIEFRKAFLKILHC
Summary of the method: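 Membranes from D2L FlpIn CHO cells, 3 μg, with 0.05 nM [3H]spiperone, 100 μM GppNHp and varied competitor in 20 mM HEPES, 100 mM NaCl, 6 mM MgCl2, 1 mM EGTA, 1 mM EDTA, pH 7.4, 3 h at 37 °C. Filtered on GF/B, washed in ice-cold saline, counted by liquid scintillation. Three experiments in duplicate.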

[2] = target: T1, D(2) dopamine receptor; assay: Competitive antagonist activity at human D2L receptor expressed in FlpIn CHO cells assessed as inhibition of dopamine-induced ERK1/2 phosphorylation treated for 30 mins prior to dopamine stimulation for 5 mins by AlphaScreen assay; type: cell-based
Summary of the method: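 Human D2L FlpIn CHO cells serum-starved overnight. Inhibitor at a range of dilutions for 30 min at 37 °C, then 10 nM dopamine for 5 min. Lysed; phospho-ERK1/2 detected by AlphaScreen. pIC50 taken from inhibition curves; three to four experiments in duplicate.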

[3] = target: T1, D(2) dopamine receptor; assay: Agonist activity at human D2L receptor expressed in FlpIn CHO cells assessed as induction of ERK1/2 phosphorylation at 10 uM by AlphaScreen assay; type: cell-based
Summary of the method: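 Time-course ERK1/2 phosphorylation screen at 10 μM in FlpIn CHO cells stably expressing human D2L, seeded 50 000 cells/well, serum-starved overnight. Compounds applied at 37 °C over a time course to find peak stimulation time. Stimulation stopped by SureFire lysis, 5 min shaking at room temperature, lysate read by AlphaScreen.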

[4] = Retention time of the compound by HPLC analysis; type: physicochemical
Summary of the method: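 Reverse-phase C8 column, 0.1% TFA/water vs 0.1% TFA/80% MeOH; 100% A 10 min, 80% B over 2 min, back to 100% A over 10 min; 1 mL/min, detection at 214 nm.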

[5] = target: T1, D(2) dopamine receptor; conditions: CHO
[6] = target: T1, D(2) dopamine receptor; conditions: CHO; remark: listed apart in the source
[7] = target: T1, D(2) dopamine receptor; conditions: CHO; remark: listed apart in the source
[8] = target: T1, D(2) dopamine receptor; conditions: CHO; remark: listed apart in the source
[9] = target: T1, D(2) dopamine receptor; assay: Partial agonist activity at human D2L receptor expressed in FlpIn CHO cells assessed as induction of ERK1/2 phosphorylation by AlphaScreen assay; type: cell-based
Summary of the method: (§1)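 Stable human D2L FlpIn CHO cells serum-starved overnight, then given concentration series of agonist at 37 °C for 5–10 min, the per-compound peak time from time-course runs. Lysed with SureFire buffer and pERK1/2 detected by AlphaScreen. Three-parameter logistic fit gives pEC50; Emax as % of maximal dopamine response. Three to four experiments in duplicate.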

[10] = target: T1, D(2) dopamine receptor; assay: Partial agonist activity at human D2L receptor expressed in FlpIn CHO cells assessed as induction of ERK1/2 phosphorylation by AlphaScreen assay relative to dopamine; type: cell-based; summary of the method: as §1
[11] = target: T1, D(2) dopamine receptor; assay: Antagonist activity at human D2L receptor expressed in FlpIn CHO cells assessed as inhibition of dopamine-induced ERK1/2 phosphorylation treated for 30 mins prior to dopamine stimulation for 5 mins by AlphaScreen assay; type: cell-based
Summary of the method: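 D2L-FlpIn CHO cells serum-starved overnight. Compound serial dilutions preincubated 30 min at 37 °C, then 10 nM dopamine added for 5 min. Lysed in SureFire buffer, pERK1/2 read by AlphaScreen. pIC50 is the mean of three to four separate experiments run in duplicate.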

[12] = target: T1, D(2) dopamine receptor; conditions: CHO, at 10 µM
[13] = target: T1, D(2) dopamine receptor; assay: Agonist activity at human D2L receptor expressed in FlpIn CHO cells assessed as inhibition of forskolin-stimulated cAMP production treated for 30 mins by AlphaScreen assay relative to dopamine; type: functional, cell-based
Summary of the method: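 D2L-expressing FlpIn CHO cells grown overnight, then preincubated 45 min in HBSS stimulation buffer (1 mg/mL BSA, 0.5 mM IBMX, 5 mM HEPES, pH 7.4). Agonist and 300 nM forskolin added together for 30 min at 37 °C. Stopped with ice-cold ethanol, dried, lysed in detection buffer; cAMP measured by AlphaScreen. Operational-model fit gives log(τ/KA); n = 4.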

[14] = target: T1, D(2) dopamine receptor; assay: Agonist activity at human D2L receptor expressed in FlpIn CHO cells assessed as induction of ERK1/2 phosphorylation by AlphaScreen assay relative to dopamine; type: cell-based
Summary of the method: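 FlpIn CHO cells stably expressing human D2L receptor, seeded at 50 000 cells/well, serum-starved overnight. Ligands added at 37 °C for 5−10 min, time set per ligand from prior time-course runs. Lysed in SureFire buffer; phospho-ERK1/2 read by AlphaScreen. Curves fitted to three-parameter logistic; Emax as % of dopamine maximum. Three to four experiments in duplicate.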

[15] = target: T1, D(2) dopamine receptor; assay: Agonist activity at human D2L receptor expressed in FlpIn CHO cells assessed as induction of ERK1/2 phosphorylation by AlphaScreen assay; type: cell-based
[16] = target: T1, D(2) dopamine receptor; assay: Agonist activity at human D2L receptor expressed in FlpIn CHO cells assessed as inhibition of forskolin-stimulated cAMP production treated for 30 mins by AlphaScreen assay; type: functional, cell-based

## COc1ccccc1N1CCN(CCNC(=O)c2sc3nc(OC)c(Cl)c(C)c3c2N)CC1
[1]
  Ki: 0.0483 µM
[2]
  Kb: 0.355 µM
  pKb: 6.45

## CC(C)(C)OC(=O)NCCN1CCC(O)(c2ccc(Cl)cc2)CC1
[3]
  Activity: inactive
[1]
  Ki: 2.75 µM
[4]
  Retention_time: 7.68 min

## CC(C)(C)OC(=O)NCCCCCN1CCN(c2cccc(Cl)c2Cl)CC1
[5]
  pKA: 7.14
[1]
  Ki: 0.0426 µM
[6]
  log(activity): 0.43
[4]
  Retention_time: 10.43 min
[7]
  pKA: 7.73
[8]
  log(activity): -0.51

## COc1ccccc1N1CCN(CCCNC(=O)c2sc3nc(OC)c(Cl)c(C)c3c2N)CC1
[1]
  Ki: 0.0195 µM
[2]
  Kb: 0.741 µM
  pKb: 6.13

## COc1ccccc1N1CCN(CCCCNC(=O)OC(C)(C)C)CC1
[9]
  EC50: 0.0006 µM
[3]
  Activity: inactive
[1]
  Ki: 0.0189 µM
[10]
  Emax: 13%

## COc1ccccc1N1CCN(CCCCCCNC(=O)OC(C)(C)C)CC1
[1]
  Ki: 0.0748 µM
[11]
  IC50: 0.00398 µM
[12]
  inhibition: Active

## Cc1cc(C)c2c(N)c(C(=O)NCCN3CCC(O)(c4ccc(Cl)cc4)CC3)sc2n1
[1]
  Ki: 0.91 µM
[4]
  Retention_time: 8.06 min

## Cc1cc(C)c2c(N)c(C(=O)NCCCN3CCC(O)(c4ccc(Cl)cc4)CC3)sc2n1
[1]
  Ki: 1.7 µM

## NCCc1ccc(O)c(O)c1
[5]
  pKA: 7.98
[8]
  log(activity): 0.79

## OC1(c2ccc(Cl)cc2)CCNCC1
[1]
  Ki: 9.09 µM

## Clc1cccc(N2CCNCC2)c1Cl
[1]
  Ki: 1.16 µM

## Cc1cc(C)c2c(N)c(C(=O)NCCCCN3CCC(O)(c4ccc(Cl)cc4)CC3)sc2n1
[1]
  Ki: 2.25 µM

## COc1ccccc1N1CCN(CCCNC(=O)OC(C)(C)C)CC1
[9]
  EC50: 0.00039 µM
[3]
  Activity: inactive
[1]
  Ki: 0.0161 µM
[4]
  Retention_time: 7.74 min
[10]
  Emax: 31%

## COc1ccccc1N1CCN(CCCCNC(=O)c2sc3nc(OC)c(Cl)c(C)c3c2N)CC1
[1]
  Ki: 0.0063 µM
[4]
  Retention_time: 9.3 min
[2]
  Kb: 0.49 µM
  pKb: 6.31

## CC(C)(C)OC(=O)NCCCCCCN1CCC(O)(c2ccc(Cl)cc2)CC1
[3]
  Activity: inactive
[1]
  Ki: 0.902 µM
[4]
  Retention_time: 8.77 min

## COc1ccccc1N1CCNCC1
[1]
  Ki: 4.11 µM
[11]
  IC50: > 1 µM
[11]; cho
  pIC50: < 6
[2]
  Kb: 0.479 µM
  pKb: 6.32
[12]
  inhibition: Active

## CC(C)(C)OC(=O)NCCCCCN1CCC(O)(c2ccc(Cl)cc2)CC1
[3]
  Activity: inactive
[1]
  Ki: 2.05 µM

## COc1ccccc1N1CCN(CCCCCNC(=O)c2sc3nc(C)cc(C)c3c2N)CC1
[1]
  Ki: 0.0091 µM
[6]
  log(activity): -0.42
[4]
  Retention_time: 8.89 min
[7]
  pKA: 8.84
[13]
  Emax: 33%

## CC(C)(C)OC(=O)NCCCCN1CCC(O)(c2ccc(Cl)cc2)CC1
[3]
  Activity: inactive
[1]
  Ki: 2.11 µM

## Cc1cc(C)c2c(N)c(C(=O)NCCCCCN3CCC(O)(c4ccc(Cl)cc4)CC3)sc2n1
[1]
  Ki: 1.98 µM

## CC(C)(C)OC(=O)NCCCN1CCC(O)(c2ccc(Cl)cc2)CC1
[3]
  Activity: inactive
[1]
  Ki: 1.35 µM

## COc1ccccc1N1CCN(CCCCCCNC(=O)c2sc3nc(OC)c(Cl)c(C)c3c2N)CC1
[9]
  EC50: 0.00549 µM
[1]
  Ki: 0.0006 µM
[10]
  Emax: 14%

## Cc1cc(C)c2c(N)c(C(=O)NCCCCCCN3CCC(O)(c4ccc(Cl)cc4)CC3)sc2n1
[1]
  Ki: 0.975 µM
[4]
  Retention_time: 8.39 min

## COc1nc2sc(C(=O)NCCCCCN3CCN(c4cccc(Cl)c4Cl)CC3)c(N)c2c(C)c1Cl
[14]
  Emax: 17%
[5]
  pKA: 7.1
[1]
  Ki: 0.0155 µM
[6]
  log(activity): 0.28
[4]
  Retention_time: 11.66 min
[7]
  Ka: 58.9 nM
  pKA: 6.89
[13]
  Emax: 71%
[15]
  EC50: 0.0876 µM
[8]
  log(activity): -0.65

## COc1ccccc1N1CCN(CCCCCNC(=O)c2sc3nc(OC)c(Cl)c(C)c3c2N)CC1
[9]
  EC50: 0.00269 µM
[5]
  pKA: 8.86
[1]
  Ki: 0.0035 µM
[6]
  log(activity): -0.26
[4]
  Retention_time: 9.84 min
[10]
  Emax: 17%
[7]
  pKA: 7.47
[8]
  log(activity): -0.65

## COc1ccccc1N1CCN(CCCCCNC(=O)OC(C)(C)C)CC1
[9]
  EC50: 0.00143 µM
[3]
  Activity: inactive
[5]
  pKA: 8.77
[1]
  Ki: 0.0121 µM
[6]
  log(activity): 0.19
[4]
  Retention_time: 10.43 min
[10]
  Emax: 19%
[7]
  pKA: 7.06
[8]
  log(activity): -0.67

## Cc1cc(C)c2c(N)c(C(=O)NCCCCCN3CCN(c4cccc(Cl)c4Cl)CC3)sc2n1
[14]
  Emax: 13%
[5]
  pKA: 7.9
[1]
  Ki: 0.0112 µM
[6]
  log(activity): -0.06
[4]
  Retention_time: 10.13 min
[16]
  EC50: 0.0003 µM
[7]
  pKA: 9
[13]
  Emax: 50%
[15]
  EC50: 0.0132 µM
[8]
  log(activity): -0.78
